Measured values published in ChEMBL document CHEMBL1145471, “Small molecule regulators of autophagy identified by an image-based high-throughput screen” (Proc Natl Acad Sci U S A, 2007).

Experiments:
Type in all cases: functional
H4 [1] = assay: Increase in light chain 3-GFP+ autophagosome vesicle number per cell in human H4 cells at 4.5 uM after 24 hrs by high throughput fluorescence microscopy relative to control
In short: (§1)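 H4 cells stably expressing LC3-GFP were grown in DMEM with 10% FBS and 2 mM L-glutamine at 37°C, 5% CO2. They were exposed to each compound for 24 h, with DMSO as negative and rapamycin as positive control. Cells were then fixed in 4% paraformaldehyde and stained with 3 μg/ml DAPI. High-throughput fluorescence imaging scored LC3-GFP spot number, size and intensity, expressed relative to DMSO. Mean ± SD of triplicates; experiments repeated three times.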

H4 [2] = assay: Increase in light chain 3-GFP+ autophagosome vesicle intensity per cell in human H4 cells at 4.5 uM after 24 hrs by high throughput fluorescence microscopy relative to control; in short: as §1
H4 [3] = assay: Increase in light chain 3-GFP+ autophagosome vesicle area per cell in human H4 cells at 4.5 uM after 24 hrs by high throughput fluorescence microscopy relative to control
In short: (§2)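 H4 cells stably expressing LC3-GFP, seeded in 96-well plates and exposed to compound for 24 h; screening concentrations were 3–12 μM, with rapamycin 0.22 μM and bafilomycin A1 0.40 μM. Cells fixed in 4% paraformaldehyde and stained with 3 μg/ml DAPI. Number, size and intensity of LC3-GFP spots measured by high-throughput fluorescence microscopy and expressed as percent of DMSO-treated wells. Rapamycin was the positive control. Triplicate wells, mean ± SD; experiments repeated three times.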

H4 [4] = assay: Induction of light chain 3-GFP level in human H4 cells at 4.5 uM after 24 hrs by high throughput fluorescence microscopy relative to control
In short: (§3)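 H4 cells stably expressing LC3-GFP, grown in DMEM with 10% FBS, penicillin/streptomycin and 2 mM L-glutamine at 37°C, 5% CO2. Cells were seeded in 96-well plates and exposed to library compounds at 3–12 μM for 24 h, then fixed in 4% paraformaldehyde and stained with 3 μg/ml DAPI. LC3-GFP spot number, size and intensity were measured by high-throughput fluorescence microscopy and expressed relative to DMSO. Triplicates, mean ± SD.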

H4 [5] = assay: Increase in light chain 3-GFP+ autophagosome vesicle area per cell in human H4 cells at 4.3 uM after 24 hrs by high throughput fluorescence microscopy relative to control; in short: as §2
H4 [6] = assay: Increase in light chain 3-GFP+ autophagosome vesicle number per cell in human H4 cells at 4.3 uM after 24 hrs by high throughput fluorescence microscopy relative to control; in short: as §1
H4 [7] = assay: Increase in light chain 3-GFP+ autophagosome vesicle intensity per cell in human H4 cells at 4.3 uM after 24 hrs by high throughput fluorescence microscopy relative to control; in short: as §1
H4 [8] = assay: Induction of light chain 3-GFP level in human H4 cells at 4.3 uM after 24 hrs by high throughput fluorescence microscopy relative to control; in short: as §3
H4 [9] = assay: Induction of light chain 3-GFP level in human H4 cells at 6.1 uM after 24 hrs by high throughput fluorescence microscopy relative to control
In short: (§4)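 H4 cells stably expressing LC3-GFP, kept in DMEM/10% FBS at 37°C, 5% CO2, were seeded in 96-well plates and exposed to compound for 24 h. Cells were then fixed in 4% paraformaldehyde and stained with 3 μg/ml DAPI. Automated fluorescence microscopy scored the number, size and intensity of LC3-GFP spots. Values are percent of DMSO wells, in triplicate, mean ± SD. Rapamycin served as positive control.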

H4 [10] = assay: Increase in light chain 3-GFP+ autophagosome vesicle intensity per cell in human H4 cells at 6.1 uM after 24 hrs by high throughput fluorescence microscopy relative to control
In short: (§5)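 H4 cells stably expressing LC3-GFP, seeded in 96-well plates and exposed to compound for 24 h; fixed in 4% paraformaldehyde, nuclei stained with 3 μg/ml DAPI. Automated fluorescence microscopy scored number, size and intensity of LC3-GFP spots; values expressed relative to DMSO-treated wells, rapamycin positive control. Triplicate wells, mean ± SD; experiments repeated three times.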

H4 [11] = assay: Increase in light chain 3-GFP+ autophagosome vesicle number per cell in human H4 cells at 6.1 uM after 24 hrs by high throughput fluorescence microscopy relative to control; in short: as §4
H4 [12] = assay: Increase in light chain 3-GFP+ autophagosome vesicle area per cell in human H4 cells at 3.8 uM after 24 hrs by high throughput fluorescence microscopy relative to control; in short: as §5
H4 [13] = assay: Increase in light chain 3-GFP+ autophagosome vesicle number per cell in human H4 cells at 4.8 uM after 24 hrs by high throughput fluorescence microscopy relative to control; in short: as §4
H4 [14] = assay: Increase in light chain 3-GFP+ autophagosome vesicle intensity per cell in human H4 cells at 4.8 uM after 24 hrs by high throughput fluorescence microscopy relative to control; in short: as §5
H4 [15] = assay: Increase in light chain 3-GFP+ autophagosome vesicle area per cell in human H4 cells at 4.8 uM after 24 hrs by high throughput fluorescence microscopy relative to control; in short: as §5
H4 [16] = assay: Induction of light chain 3-GFP level in human H4 cells at 4.8 uM after 24 hrs by high throughput fluorescence microscopy relative to control; in short: as §4
H4 [17] = assay: Increase in long-lived protein degradation in human H4 cells after 24 hrs relative to control; parameters: concentration or dose not given beside the values
H4 [18] = assay: Increase in long-lived protein degradation in human H4 cells after 1 hr relative to control; parameters: concentration or dose not given beside the values
H4 [19] = assay: Decrease in FYVE-RFP+ vesicle intensity per cell in human H4 cells after 8 hrs relative to control; parameters: concentration or dose not given beside the values
In short: (§6)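 H4 cells stably expressing FYVE-RFP (H4-FYVE), grown in DMEM with 10% FBS, penicillin/streptomycin and 2 mM L-glutamine at 37°C, 5% CO2, seeded in 96-well plates and exposed to compound. Fixed in 4% paraformaldehyde, nuclei stained with 3 μg/ml DAPI, FYVE-RFP+ vesicles quantified by high-throughput fluorescence microscopy against DMSO control. Triplicate wells, mean ± SD.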

H4 [20] = assay: Increase in long-lived protein degradation in human H4 cells after 2 hrs relative to control; parameters: concentration or dose not given beside the values
H4 [21] = assay: Decrease in FYVE-RFP+ vesicle intensity per cell in human H4 cells after 2 hrs relative to control; parameters: concentration or dose not given beside the values; in short: as §6
H4 [22] = assay: Decrease in FYVE-RFP+ vesicle intensity per cell in human H4 cells after 4 hrs relative to control; parameters: concentration or dose not given beside the values; in short: as §6
H4 [23] = assay: Increase in long-lived protein degradation in human H4 cells after 4 hrs relative to control; parameters: concentration or dose not given beside the values

Cn1cc(C2=C(c3cn(CCCSC(=N)N)c4ccccc34)C(=O)NC2=O)c2ccccc21 [BISINDOLYLMALEIMIDE IX]
Activity (H4 [1]): 190.07%
Activity (H4 [2]): 240.67%
Activity (H4 [3]): 190.1%
Activity (H4 [4]): 50.58%

C=CCNC1=C2C[C@@H](C)C[C@H](OC)[C@H](O)[C@@H](C)/C=C(\C)[C@H](OC(N)=O)[C@@H](OC)/C=C\C=C(/C)C(=O)NC(=CC1=O)C2=O [TANESPIMYCIN]
Activity (H4 [5]): 364.98%
Activity (H4 [6]): 293.36%
Activity (H4 [7]): 385.49%
Activity (H4 [8]): 66.89%

CN(C)CCCn1cc(C2=C(c3c[nH]c4ccccc34)C(=O)NC2=O)c2ccccc21 [GF-109203]
Activity (H4 [9]): 47.77%
Activity (H4 [10]): 211.81%
Activity (H4 [11]): 198.94%
Activity (H4 [12]): 208.08%

CNc1ccc2oc(C[C@@H]3OC4(CC[C@@H]3C)O[C@H]([C@@H](C)C(=O)c3ccc[nH]3)[C@H](C)C[C@H]4C)nc2c1C(=O)O (some centres not stated)
Activity (H4 [13]): 181.04%
Activity (H4 [14]): 15083%
Activity (H4 [15]): 172.66%
Activity (H4 [16]): 49.3%

COC1=C2C[C@@H](C)C[C@H](OC)[C@H](O)[C@@H](C)/C=C(\C)[C@H](OC(N)=O)[C@@H](OC)/C=C\C=C(/C)C(=O)NC(=CC1=O)C2=O [GELDANAMYCIN]
Activity (H4 [1]): 313.52%
Activity (H4 [17]): 72.93%
Activity (H4 [18]): 87.25%
Activity (H4 [2]): 546.8%
Activity (H4 [19]): 39.26%
Activity (H4 [20]): 74.67%
Activity (H4 [3]): 398.91%
Activity (H4 [21]): 35.18%
Activity (H4 [22]): 41.33%
Activity (H4 [23]): 87.795%
Activity (H4 [4]): 81.41%
